Shown are actives, neighbours in structure and some others; about 3.7% of the full set was active somewhere.
MC4R antagonist: blocks human MC4R cAMP signaling; MC4R-expressing cells, MTII-stimulated cAMP, LANCE TR-FRET; actives 0.48% (n = 360,000); inhibition, % at 6.5 µM;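 active means inhibition above its plate's cutoff, the mean of tested wells on that plate plus 3 SD, cut at about 29% in these data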
Target sequence (P32245 whole entry, looked up): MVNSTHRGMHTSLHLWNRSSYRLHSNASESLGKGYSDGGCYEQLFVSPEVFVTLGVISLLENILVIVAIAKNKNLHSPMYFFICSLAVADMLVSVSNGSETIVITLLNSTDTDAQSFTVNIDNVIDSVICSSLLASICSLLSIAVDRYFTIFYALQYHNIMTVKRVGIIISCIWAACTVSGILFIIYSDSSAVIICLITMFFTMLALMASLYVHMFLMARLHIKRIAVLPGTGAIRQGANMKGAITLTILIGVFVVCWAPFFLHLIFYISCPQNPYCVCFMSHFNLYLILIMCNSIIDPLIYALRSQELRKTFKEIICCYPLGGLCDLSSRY
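Material – human MC4R-expressing U2OS cells · Repeats – no replicates · Detection – TR-FRET with Eu-cAMP and labeled anti-cAMP, 671 nm · Times – compound 30 min, challenge 1 h, detection 1 h · Compound – single nominal compound dose of 6.5 µM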
EBI2 block: antagonists of human EBI2 receptor | P32249 | EBI2 beta-arrestin recruitment, luminescence, 7a,25-OHC stimulated | inhibition, % at 5 µM | actives 0.81% (n = 360,000) | AID 651636; in the data active means inhibition above about 38%;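 further: enzyme fragment complementation signal reports receptor beta-arrestin coupling in cells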
Target sequence (P32249 whole entry, looked up, the tested form may be a part): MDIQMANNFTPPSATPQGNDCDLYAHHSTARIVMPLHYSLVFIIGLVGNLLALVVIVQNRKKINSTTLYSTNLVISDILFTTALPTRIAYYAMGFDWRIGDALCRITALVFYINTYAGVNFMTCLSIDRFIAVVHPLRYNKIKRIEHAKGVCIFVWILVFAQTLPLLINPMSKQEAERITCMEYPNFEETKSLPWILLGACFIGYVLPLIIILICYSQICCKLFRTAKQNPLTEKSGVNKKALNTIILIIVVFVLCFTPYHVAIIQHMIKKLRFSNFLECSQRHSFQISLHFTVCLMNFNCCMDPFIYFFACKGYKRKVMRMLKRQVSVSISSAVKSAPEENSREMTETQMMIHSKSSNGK
MC4R barr agon: activates human MC4R beta-arrestin recruitment; P32245; U2OS MC4R beta-arrestin complementation, luminescence; percent of melanotan II response, DMSO zero; activation, % at 8.9 µM; actives 0.98% (n = 360,000); AID 540308;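 active means activation above a per-plate cutoff, the mean activation of sample wells on that plate plus 3 SD, cut at about 8% in these data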
Granule exo inh: blocks lytic granule exocytosis; AID 651702; actives 0.66% (n = 360,000); TALL-104 LAMP-1 surface exposure, flow cytometry; cells stimulated with thapsigargin and PMA; inhibition, % at 10 µM;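 active means inhibition above about 55%, limit read from the data; inconclusive means no clear call, values can overlap the other calls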
Myeloid diff 2: myeloid differentiation induction; actives 1% (n = 360,000); calls only at 10 µM; ER-HoxA9 myeloid progenitors, lysozyme-GFP differentiation, flow cytometry;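 active means normalized GFP-positive differentiation at or above the plate's own cutoff, the solvent-only control mean plus 3 SD; inconclusive means no clear call, values can overlap the other calls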;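 further: cells exposed to compound for four days before flow analysis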
Numbers stand for hits.

How did O=C(Nc1cccc(F)c1)C1CCN(C(=O)NCc2ccccc2)CC1 do in these assays?
MC4R antagonist: inactive; EBI2 block: inactive; MC4R barr agon: inactive; Granule exo inh: inactive; Myeloid diff 2: inactive

What do the screens show for `OCCC1CN(Cc2cccc(F)c2F)CCN1CCc1ccccc1` (stereo not drawn)?
MC4R antagonist: inactive; EBI2 block: inactive; MC4R barr agon: inactive; Granule exo inh: inactive; Myeloid diff 2: inactive

What do the screens show for `CN1/C(=C\C(=S)NC(=O)c2ccccc2Cl)C(C)(C)c2ccccc21`?
MC4R antagonist: inactive; EBI2 block: inactive; MC4R barr agon: inactive; Granule exo inh: inactive; Myeloid diff 2: active

What do the screens show for `COc1ccccc1NC(=O)NCc1nc(-c2ccc(C(F)(F)F)cc2)no1`?
MC4R antagonist: inactive; EBI2 block: inactive; MC4R barr agon: 8.5; Granule exo inh: inactive; Myeloid diff 2: inactive

What do the screens show for `CC(=O)NC(C)(c1ccccc1)c1nc(-c2ccc(F)c(Cl)c2)cs1` (stereo not drawn)?
MC4R antagonist: inactive; EBI2 block: inactive; MC4R barr agon: inactive; Granule exo inh: inactive; Myeloid diff 2: inactive

How did CC(C)(C)c1ccc(OCc2cnc(Cl)s2)cc1 do in these assays?
MC4R antagonist: inactive; EBI2 block: inactive; MC4R barr agon: 9.3; Granule exo inh: inactive; Myeloid diff 2: inactive

How did Cc1cc(/C=C2\SC(=S)NC2=O)c(C)n1C do in these assays?
MC4R antagonist: inactive; EBI2 block: inactive; MC4R barr agon: inactive; Granule exo inh: inactive; Myeloid diff 2: active

Results for COc1ccc(CCC(=O)NC(C)C)cc1 ?
MC4R antagonist: inactive; EBI2 block: inactive; MC4R barr agon: inactive; Granule exo inh: inactive; Myeloid diff 2: active

What do the screens show for `CN(c1ccc(OCC(=O)OCC(=O)c2c(N)n(C)c(=O)n(C)c2=O)cc1)S(=O)(=O)c1ccc2ccccc2c1`?
MC4R antagonist: inactive; EBI2 block: inactive; MC4R barr agon: inactive; Granule exo inh: 69; Myeloid diff 2: inactive

What do the screens show for `O=C1/C(=C/c2ccc([N+](=O)[O-])cc2)C=C(c2ccccc2)N1c1ccccc1`?
MC4R antagonist: inactive; EBI2 block: inactive; MC4R barr agon: inactive; Granule exo inh: inactive; Myeloid diff 2: inactive

Results for CC(=O)Nc1cc2c3c(cccc3c1)-c1ccccc1-2 ?
MC4R antagonist: inactive; EBI2 block: inactive; MC4R barr agon: inactive; Granule exo inh: inactive; Myeloid diff 2: active

Results for COc1ccc(-c2cn3cc(C(F)(F)F)cc(Cl)c3n2)cc1 ?
MC4R antagonist: inactive; EBI2 block: inactive; MC4R barr agon: inactive; Granule exo inh: inactive; Myeloid diff 2: active

How did Cc1nnc(NC(=O)c2sc3nc(-c4cccs4)cc(C(F)(F)F)c3c2N)s1 do in these assays?
MC4R antagonist: inactive; EBI2 block: inactive; MC4R barr agon: inactive; Granule exo inh: inactive; Myeloid diff 2: active

Results for COc1cc(-c2nnc(SCC(=O)N(Cc3ccccc3)C(C)(C)C)o2)cc(OC)c1OC ?
MC4R antagonist: inactive; EBI2 block: inactive; MC4R barr agon: inactive; Granule exo inh: inactive; Myeloid diff 2: active

What do the screens show for `COc1ccc(NC(=O)CCn2c(=S)[nH]c3ccccc3c2=O)cc1`?
MC4R antagonist: inactive; EBI2 block: inactive; MC4R barr agon: 8.6; Granule exo inh: inactive; Myeloid diff 2: inactive

How did O=C(NCCN1CCN(c2ccccc2)CC1)c1ccc2c(c1)[nH]c(=S)n1c3ccccc3nc21 do in these assays?
MC4R antagonist: inactive; EBI2 block: inactive; MC4R barr agon: 8.9; Granule exo inh: inactive; Myeloid diff 2: inactive

Results for COc1ccc(/C=C(/NC(=O)c2ccccc2)c2nc3ccccc3[nH]2)cc1OC ?
MC4R antagonist: inactive; EBI2 block: inactive; MC4R barr agon: inactive; Granule exo inh: inactive; Myeloid diff 2: inactive

What do the screens show for `COc1cccc(-c2cnc3c(NC(C)=O)cc(-c4ccncc4)cn23)c1`?
MC4R antagonist: inactive; EBI2 block: inactive; MC4R barr agon: inactive; Granule exo inh: inactive; Myeloid diff 2: inactive

What do the screens show for `CC(NC(=O)c1ccccc1SCC(=O)N1CCCC1)c1ccc(F)cc1` (stereo not drawn)?
MC4R antagonist: inactive; EBI2 block: inactive; MC4R barr agon: inactive; Granule exo inh: inactive; Myeloid diff 2: inactive

How did CCOC(=O)c1c(NC(C)=O)sc2c(OC)c(Br)ccc12 do in these assays?
MC4R antagonist: inactive; EBI2 block: inactive; MC4R barr agon: inactive; Granule exo inh: inactive; Myeloid diff 2: inactive

Results for CCN(CC)c1ccc(NC(=O)CSC(=O)c2ccccc2)cc1 ?
MC4R antagonist: inactive; EBI2 block: inactive; MC4R barr agon: inactive; Granule exo inh: inactive; Myeloid diff 2: active

Results for CC1CCCN(C2=NC(=O)/C(=C/c3cn(-c4ccccc4)nc3-c3cccc(S(=O)(=O)N(C)C)c3)S2)C1 (stereo not drawn) ?
MC4R antagonist: inactive; EBI2 block: 67.7; MC4R barr agon: inactive; Granule exo inh: inactive; Myeloid diff 2: inactive

What do the screens show for `C#CCOCCOCCOCCNc1nc(N2CCN(C(=O)CCCCCCCCCCNC(=O)[C@H](CCCCN)n3cc(C[C@@H](C)CC)nn3)CC2)nc(N2CCN(C(=O)CCCCCCCCCCNC(=O)[C@H](CCCN=C(N)N)n3cc(C[C@@H](C)CC)nn3)CC2)n1`?
MC4R antagonist: 83; EBI2 block: inactive; MC4R barr agon: inactive; Granule exo inh: inactive; Myeloid diff 2: inactive

What do the screens show for `O=C1O/C(=C\c2ccccc2)c2ccccc21`?
MC4R antagonist: inactive; EBI2 block: inactive; MC4R barr agon: inactive; Granule exo inh: inactive; Myeloid diff 2: inactive

Results for Cc1ccc(NC(=O)COC(=O)CCC(=O)c2cccs2)c(Br)c1 ?
MC4R antagonist: inactive; EBI2 block: inactive; MC4R barr agon: inactive; Granule exo inh: 75; Myeloid diff 2: inactive

How did Cn1cccc1/C=N/NC(=O)c1cc2ccccc2cc1O do in these assays?
MC4R antagonist: inactive; EBI2 block: inactive; MC4R barr agon: inactive; Granule exo inh: inactive; Myeloid diff 2: inactive

Results for COc1ccc(/C=C(\NC(=O)c2ccccc2Cl)C(=O)NCCCC(=O)O)cc1 ?
MC4R antagonist: inactive; EBI2 block: inactive; MC4R barr agon: inactive; Granule exo inh: inactive; Myeloid diff 2: inactive

What do the screens show for `CCCCOc1ccc(C(=O)N/C(=C\c2cccc([N+](=O)[O-])c2)C(=O)OC(C)C)cc1`?
MC4R antagonist: inactive; EBI2 block: inactive; MC4R barr agon: inactive; Granule exo inh: inactive; Myeloid diff 2: inactive

What do the screens show for `CCN(CC)CCC(=O)Nc1cccc2c1C(=O)c1ccccc1C2=O`?
MC4R antagonist: inactive; EBI2 block: inactive; MC4R barr agon: inactive; Granule exo inh: 56; Myeloid diff 2: inconclusive

How did CC1=C(C(=O)N(C(C)C)C(C)C)CC(CC(=O)NCCCCc2ccccc2)C(=O)N1Cc1ccc(C(C)(C)C)cc1 (stereo not drawn) do in these assays?
EBI2 block: inactive; Granule exo inh: inactive; Myeloid diff 2: active

Results for O=c1[nH]c2ccccc2nc1/C=C/c1ccc(F)cc1 ?
MC4R antagonist: inactive; EBI2 block: inactive; MC4R barr agon: inactive; Granule exo inh: inactive; Myeloid diff 2: active

What do the screens show for `CN=c1sc2ccccc2n1CC(O)COCc1ccco1` (stereo not drawn)?
MC4R antagonist: inactive; EBI2 block: inactive; MC4R barr agon: inactive; Granule exo inh: inactive; Myeloid diff 2: active

How did O=C(CCl)Nc1ccc(-c2ccccc2)cc1 do in these assays?
MC4R antagonist: inactive; EBI2 block: inactive; MC4R barr agon: 9.1; Granule exo inh: inactive; Myeloid diff 2: inactive

What do the screens show for `O=S(=O)(Nc1ccc(Nc2ccccc2)cc1)c1ccc(F)cc1`?
MC4R antagonist: inactive; EBI2 block: inactive; MC4R barr agon: inactive; Granule exo inh: inactive; Myeloid diff 2: inactive

Assay outcomes as filed in PubChem.
